Screening results from PubChem BioAssay.
Sampled rows, rich in hits. Any-hit rate of the full collection: about 2.6%.
T cruzi repl: T. cruzi replication inhibition; 300,000 tested, 1.4% active; T. cruzi beta-gal in NIH3T3, luminescence, 90 h; inhibition, % (concentration not given with the values);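 active = mean inhibition across valid replicates above about 55%, limit read from the data; inconclusive = mean below that limit but half or more replicates reach it; inactive = mean below it, under half of replicates reach it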;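 note: signal also drops with host cell toxicity which is not excluded here; 0% = plate median of DMSO wells and 100% = zero luminescence signal; higher percent means less beta-gal luminescence so fewer parasites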
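compound dosing = single 50 nL compound addition per well in DMSO | material = NIH/3T3 host cells with β-galactosidase reporter T. cruzi | input = 5,000 host fibroblasts per well | timing = ≥90 h infection period, 3 h prior cell attachment | read-out basis = percent inhibition of parasite-derived β-gal signal | detection = GalScreen β-gal luminescence, detergent lysis, 60 min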
CHT PAM: allosteric activators of human choline transporter CHT. CHT-expressing cells, membrane potential dye, choline EC20; hits give high values; LV-AA mutant CHT in HEK293 cells. Q9GZV3. B-score at 10 µM. 310,000 tested, 0.49% active;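 active = initial fluorescence not abnormally high and integrated response B-score, plate-corrected, over 3 SD above library mean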
Target sequence (Q9GZV3 whole entry, looked up): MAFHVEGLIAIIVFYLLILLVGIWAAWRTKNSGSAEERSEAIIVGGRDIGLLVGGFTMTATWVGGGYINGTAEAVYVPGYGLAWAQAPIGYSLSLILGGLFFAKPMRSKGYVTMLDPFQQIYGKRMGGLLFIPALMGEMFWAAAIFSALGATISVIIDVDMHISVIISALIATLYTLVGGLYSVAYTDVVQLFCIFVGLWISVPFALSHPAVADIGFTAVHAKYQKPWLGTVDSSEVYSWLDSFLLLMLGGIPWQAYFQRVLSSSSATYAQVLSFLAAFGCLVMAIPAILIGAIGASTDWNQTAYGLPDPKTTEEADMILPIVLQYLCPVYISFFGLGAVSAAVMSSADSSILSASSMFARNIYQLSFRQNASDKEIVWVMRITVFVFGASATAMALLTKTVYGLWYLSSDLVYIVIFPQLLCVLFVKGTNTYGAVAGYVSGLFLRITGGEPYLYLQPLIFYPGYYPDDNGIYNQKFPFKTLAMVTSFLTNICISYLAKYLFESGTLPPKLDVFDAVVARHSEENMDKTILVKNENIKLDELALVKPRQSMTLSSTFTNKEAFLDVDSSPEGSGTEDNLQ
CHT block: inhibitors of human choline transporter CHT | 310,000 tested, 0.86% active | CHT-expressing cells, membrane potential dye, choline response; hits give low values | B-score at 10 µM | Q9GZV3;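 active = B-score over 3 SD under the library average, and starting fluorescence ratio not unusually high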;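 note: choline stimulus applied at its EC90 after an EC20 pre-addition; B-score computed on integrated fluorescence ratio after choline addition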
PolyA inhibitor: inhibitors of polyadenylation in S. cerevisiae. 300,000 tested, 0.02% active. AID 1875. activity score, % at 12 µM. S. cerevisiae SKY197-pL101 polyadenylation reporter, beta-gal luminescence; efflux-impaired pdr1/pdr3 knockout yeast; score 100 = 6 SD above DMSO;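 active = lowest replicate activity score at least 50, where 100 means six control SD above control mean; inconclusive = lowest score under 50 but half or more replicates reach 50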;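 note: yeast exposed to compound for 9 h at 30 °C; higher score means more reporter readthrough which indicates perturbed polyadenylation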
CHT activ conf: confirmation of human choline transporter (CHT) activators | activation, % at 10 µM | 2,500 tested, 91% active | AID 504833 | CHT-expressing cells, membrane potential dye fluorescence (FDSS); % of choline EC20–EC90 response window; HEK293 expressing CHT LV-AA mutant; choline added at its EC20 | shares compounds with CHT PAM;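 active = primary screen active, with duplicate mean activation above negative control mean plus 3 SD, cut at about 11% in these data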
HEK293 MP dye: CHT activator counter-screen hit in parental HEK293 cells. membrane potential dye fluorescence (FDSS); measured after EC20 choline addition. 2,500 tested, 62% active. shares compounds with CHT PAM. ratio readout change at 10 µM, hits read low. AID 623908;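 active = duplicate-averaged ratio beyond 3 SD from buffer wells, up or down, though filed actives are nearly all decreases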
Starred values were filed as active, the others as inactive; i = inactive; ? = inconclusive; . = no result given.

SMILES | T cruzi repl | CHT PAM | CHT block | PolyA inhibitor | CHT activ conf | HEK293 MP dye
O=C(N/N=C/c1ccccc1F)c1ccccc1OCc1ccccc1 | 23.6 | i | i | -15.9 | . | .
CNc1cc(C)nc(-n2nc(C)cc2C)n1 | -57.4 | i | i | 10.6 | . | .
Cn1c(SCC(=O)NCCc2ccccc2)ncc(C(=O)Nc2ccc(F)cc2)c1=O | -13.1 | i | i | 7.6 | . | .
COc1ccc(OC)c(S(=O)(=O)Nc2cc3c(cc2N2CCCC2)n(C)c(=O)c(=O)n3C)c1 | -13.3 | 7.23* | i | 9.1 | 53.0* | -59.8*
O=C(COC(=O)c1cc([N+](=O)[O-])ccc1N1CCOCC1)NCc1ccc(F)cc1 | -6.6 | i | i | 22.8 | 55.6* | i
CN(C)CC(CCCCC(CN(C)C)C(=O)c1ccccc1)C(=O)c1ccccc1 (stereo not given) | 20.8 | 8.37* | i | 6.9 | 29.2* | i
Cc1cc(=S)n(-c2ccccc2)n1C | -9.1 | 6.97* | i | -13.6 | 7.5 | i
O=c1cc(CN2CCN(CCO)CC2)c2cc3c(cc2o1)CCC3 | 50.1 | i | i | 16.2 | 45.5* | -43.7*
O=C(Nc1cccc(Cl)c1N1CCOCC1)c1cc([N+](=O)[O-])ccc1N1CCOCC1 | 11.1 | i | i | 3.6 | 12.6* | i
Cc1cc(=O)oc2cc(OCCCC[n+]3ccccc3)ccc12 | -6.8 | i | i | -8.7 | 62.2* | -38.4*
O=C(NCCCN1CCOCC1)c1cccc(NC(=O)c2ccccc2)c1 | -10.3 | i | i | -7.5 | . | .
CCC(C)Sc1ccc(-c2nc3ccc(C)cn3c2NCc2ccccc2)cc1OC (stereo not given) | 43.3 | i | i | -6.5 | . | .
O=C(NCCCN1CCCC1)c1cc2c(Cl)nc3ccccc3c2s1 | 54.4 | i | i | -20.0 | . | .
Cc1ccc(C(=O)NCC(c2ccco2)N2CCc3ccccc3C2)cc1 (stereo not given) | 14.8 | i | i | 6.3 | . | .
O=[N+]([O-])c1ccc(OC(F)F)c(/C=N/n2cnnc2)c1 | -41.1 | i | i | -7.1 | 21.4* | -24*
COc1ccc(NC(=O)Cn2ccc3c(OC)cccc3c2=O)cc1 | -8.6 | i | i | -4.4 | 5.2 | i
O=[N+]([O-])c1ccc(S(=O)(=O)Nc2ccc(-c3ccc(N4CCCC4)nn3)cc2)cc1 | 55.3* | i | i | -5.2 | 15.1* | i
Cc1ccc(N(C(=O)c2csnn2)C(C(=O)NCc2ccccc2)c2ccccn2)cc1 (stereo not given) | 7.5 | i | i | 4.6 | . | .
CCN1C(=NCc2cccc(Cl)c2)N[C@@H](c2cccc(F)c2)C(C(=O)OC)=C1C | 16.9 | i | i | -1.7 | 0.9 | i
CC(C)(C)Nc1c2ccccc2nc2ccccc12 | ? | i | i | 10.7 | 36.9* | -57.5*
Cc1cccc(N=Cc2cc3c(cc2[N+](=O)[O-])OCO3)c1 | -2.5 | i | i | 7.4 | . | .
CCC1(c2ccccc2)NC(=O)N(CC(=O)Nc2ccccc2N2CCCC2)C1=O (stereo not given) | -6.1 | i | i | 14.3 | . | .
CC(=O)c1ccc(OCCCC(=O)NCCc2ccc(C(F)(F)F)cc2)cc1 | 2.1 | i | i | 12.7 | . | .
c1cncc(N=c2scc(-c3cccc4ccccc34)n2CCCn2ccnc2)c1 | 46.5 | 8.24* | i | -3.4 | 7.1 | i
O=[N+]([O-])c1cnc2nc(-c3ccncc3)nn2c1O | -2.5 | i | i | 0.1 | 43.7* | -44.8*
SMILES | T cruzi repl | CHT PAM | CHT block | PolyA inhibitor | CHT activ conf | HEK293 MP dye
CN(C)C(/C=C/Nc1ccc(Br)cc1)=C(C#N)C#N | 3.9 | 7.31* | i | 15.7 | 20.0* | -50.1*
O=C(CNCc1ccccc1Cl)Nc1ccccc1N1CCCCC1 | 2.5 | i | i | -2.0 | . | .
Cc1noc(C)c1CSc1nc2ccccc2c(=O)n1-c1ccccc1 | 33.6 | 9.33* | i | 6.7 | 35.1* | i
N=C1SCC(=O)N1c1ccc(Cl)cc1 | -16.1 | i | i | 8.4 | . | .
CC(C)C[C@H]1CN=C(Nc2ccccc2)N1CC1CCC(C(C)(C)C)CC1 (stereo not given in full) | . | 28.5* | i | . | 59.0* | i
CCc1ccc(Nc2n[n+](-c3ccccc3)c(-c3ccc(OCc4ccccc4)cc3)s2)cc1 | 54.9* | 17.5* | i | 18.3 | 1.5 | i
CC(=O)NS(=O)(=O)c1ccc(NC(=S)NC(=O)CC(C)C)cc1 | -6.9 | i | i | -2.1 | . | .
CC(=O)c1ccc2c(c1)N(CCCN1CCC(CCO)CC1)c1ccccc1S2 | . | 9.08* | i | . | 46.3* | -48.8*
CC(C)N1CCC(N2CCN(Cc3cc(F)ccc3-n3cccn3)CC2CCO)CC1 (stereo not given) | -3.0 | i | i | 10.9 | 73.3* | -54.6*
COc1ccc(S(=O)(=O)N2CCOC23CCN(S(=O)(=O)c2cc(C)ccc2OC)CC3)cc1 | 4.3 | i | i | -2.1 | . | .
Cc1sc2nc(SCc3ccc(C(=O)O)cc3)n(Cc3ccco3)c(=O)c2c1C | 60.5* | 6.73* | i | 8.0 | 31.6* | i
O=C1N/C(=N\N=C\c2cccs2)SC1Cc1cccc(Cl)c1 (stereo not given) | 13.0 | i | i | 5.9 | . | .
Cc1ccc(S(=O)(=O)N2CCC3(CC2)OCCO3)s1 | 1.6 | i | i | 12.3 | . | .
CN(Cc1ccccc1F)c1ncnc2sccc12 | -9.6 | i | i | 7.5 | . | .
Cn1c(=O)c2c(nc(SCCN3CCCCC3)n2Cc2ccccc2)n(C)c1=O | 34.3 | i | i | 0.8 | 46.3* | -59.3*
CN1CCN(CCCN2c3ccccc3Sc3ccc(S(=O)(=O)N(C)C)cc32)CC1 | . | i | i | . | 16.4* | -29.8*
O=C1CNC(=S)N1CCCc1ccccc1 | -11.6 | i | i | -7.5 | . | .
COc1cc(SC)ccc1C(=O)Nc1ccc2ncccc2c1 | 11.9 | i | i | -2.8 | . | .
COc1ccc(-c2nnc(-c3cccnc3)o2)cc1OC | -4.8 | 7.46* | i | 1.7 | 30.8* | -32.3*
CCOC(=O)c1cnc2ccc(C(=O)OC)cc2c1Nc1ccc(C(=O)O)cc1 | 0.7 | 8.88* | i | 10.8 | 63.1* | -63.2*
Cc1cc(C)n2nc(SC(C)C(=O)NC3CCCCC3C)nc2n1 (stereo not given) | -6.5 | i | i | 2.4 | . | .
CCCN(CC(=O)Nc1ccccc1C)C(=O)COc1c(Cl)cccc1Cl | 9.6 | i | i | 9.0 | . | .
COc1ncccc1-c1nnn(-c2ccc(Cl)nc2)n1 | -15.2 | i | i | 0.1 | 48.3* | -40.8*
C[C@H](NC(=O)C(c1ccccc1)c1ccccc1)c1ccccc1 | 2.1 | 7.93* | i | 5.7 | 6.3 | i
